{
  "source": "ChEMBL document CHEMBL4689842",
  "about": "“EUbOPEN Chemogenomics Library wave 1” (2021)",
  "type_in_all_cases": "toxicity, cell-based",
  "key": {"U2OS [1]": {"test_system": "U2OS", "experiment": "Multiplex assay against U2OS", "conditions": "human", "procedure,_shortened": "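With compound added, live cells were imaged on a CQ1 microscope at 37°C and 5% CO2; staining with Hoechst33342, BioTracker Green Microtubule Cytoskeleton Dye, MitoTracker Red and Annexin V Alexa Fluor 680 had been done at seeding. The CellPathfinder machine-learning gating scheme split cells into Hoechst high-intensity objects or normal cells, normal cells into healthy, pyknosed or fragmented nuclei, and pyknosed cells into mitotic or apoptotic. The tubulin, mitochondrial-mass and membrane-permeability phenotypes are per cents of healthy-nucleus cells.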"}, "HEK-293T": {"test_system": "HEK-293T", "experiment": "Incucyte cell viability with HEK293T; further: filed as whole numbers so only -1 and 0 and 1 occur", "conditions": "human, 10 µM, compound concentration 10 uM"}, "Fibroblast": {"test_system": "Fibroblast", "experiment": "Incucyte cell viability with human fibroblast; further: filed as whole numbers so only -1 and 0 and 1 occur", "conditions": "10 µM, compound concentration 10 uM"}, "U2OS [2]": {"test_system": "U2OS", "experiment": "Incucyte cell viability with U2OS; further: filed as whole numbers so only -1 and 0 and 1 occur", "conditions": "human, 10 µM, compound concentration 10 uM"}, "[3]": {"conditions": "24 h, 10 µM, compound concentration 10 uM, replicate 2"}, "[4]": {"conditions": "48 h, 1 µM, compound concentration 1 uM, replicate 1"}, "[5]": {"conditions": "48 h, 1 µM, compound concentration 1 uM, replicate 2"}, "[6]": {"conditions": "48 h, 10 µM, compound concentration 10 uM, replicate 1"}, "[7]": {"conditions": "48 h, 10 µM, compound concentration 10 uM, replicate 2"}, "[8]": {"conditions": "0 h, replicate number 1, timepoint 0 hours"}, "[9]": {"conditions": "6 h, replicate number 1, timepoint 6 hours"}, "[10]": {"conditions": "12 h, replicate number 1, timepoint 12 hours"}, "[11]": {"conditions": "18 h, replicate number 1, timepoint 18 hours"}, "[12]": {"conditions": "24 h, replicate number 1, timepoint 24 hours"}},
  "data": [
    {"smiles": "N#Cc1cccc(C(=O)Nc2cc(-c3ccccc3)nn2-c2ccccc2)c1", "values": [
      {"measurement": "Total Cell Count", "setting": "U2OS [1]; 24 h, 10 µM, compound concentration 10 uM, replicate 1", "result": 119},
      {"measurement": "Population Apoptotic (%)", "setting": "U2OS [1]; [3]", "result": 42, "unit": "%"},
      {"measurement": "Population Fragmented Nuclei (%)", "setting": "U2OS [1]; [3]", "result": 9, "unit": "%"},
      {"measurement": "Population Healthy Nuclei (%)", "setting": "U2OS [1]; [3]", "result": 67, "unit": "%"},
      {"measurement": "Population Hoechst High Intensity Objects (%)", "setting": "U2OS [1]; [3]", "result": 6, "unit": "%"},
      {"measurement": "Population Membrane Permeable-Phenotype (%)", "setting": "U2OS [1]; [3]", "result": 30, "unit": "%"},
      {"measurement": "Population Mitochondria Different-Phenotype (%)", "setting": "U2OS [1]; [3]", "result": 71, "unit": "%"},
      {"measurement": "Population Mitotic Cells (%)", "setting": "U2OS [1]; [3]", "result": 57, "unit": "%"},
      {"measurement": "Population Normal (%)", "setting": "U2OS [1]; [3]", "result": 93, "unit": "%"},
      {"measurement": "Population Pyknosed Nuclei (%)", "setting": "U2OS [1]; [3]", "result": 22, "unit": "%"},
      {"measurement": "Population Tubulin-Different-Phenotype (%)", "setting": "U2OS [1]; [3]", "result": 95, "unit": "%"},
      {"measurement": "Total Cell Count", "setting": "U2OS [1]; [3]", "result": 66},
      {"measurement": "Population Apoptotic (%)", "setting": "U2OS [1]; [4]", "result": 38, "unit": "%"},
      {"measurement": "Population Fragmented Nuclei (%)", "setting": "U2OS [1]; [4]", "result": 10, "unit": "%"},
      {"measurement": "Population Healthy Nuclei (%)", "setting": "U2OS [1]; [4]", "result": 82, "unit": "%"},
      {"measurement": "Population Hoechst High Intensity Objects (%)", "setting": "U2OS [1]; [4]", "result": 5, "unit": "%"},
      {"measurement": "Population Membrane Permeable-Phenotype (%)", "setting": "U2OS [1]; [4]", "result": 2, "unit": "%"},
      {"measurement": "Population Mitochondria Different-Phenotype (%)", "setting": "U2OS [1]; [4]", "result": 2, "unit": "%"},
      {"measurement": "Population Mitotic Cells (%)", "setting": "U2OS [1]; [4]", "result": 61, "unit": "%"},
      {"measurement": "Population Normal (%)", "setting": "U2OS [1]; [4]", "result": 94, "unit": "%"},
      {"measurement": "Population Pyknosed Nuclei (%)", "setting": "U2OS [1]; [4]", "result": 7, "unit": "%"},
      {"measurement": "Population Tubulin-Different-Phenotype (%)", "setting": "U2OS [1]; [4]", "result": 4, "unit": "%"},
      {"measurement": "Total Cell Count", "setting": "U2OS [1]; [4]", "result": 190},
      {"measurement": "Population Apoptotic (%)", "setting": "U2OS [1]; [5]", "result": 20, "unit": "%"},
      {"measurement": "Population Fragmented Nuclei (%)", "setting": "U2OS [1]; [5]", "result": 3, "unit": "%"},
      {"measurement": "Population Healthy Nuclei (%)", "setting": "U2OS [1]; [5]", "result": 86, "unit": "%"},
      {"measurement": "Population Hoechst High Intensity Objects (%)", "setting": "U2OS [1]; [5]", "result": 4, "unit": "%"},
      {"measurement": "Population Membrane Permeable-Phenotype (%)", "setting": "U2OS [1]; [5]", "result": 4, "unit": "%"},
      {"measurement": "Population Mitochondria Different-Phenotype (%)", "setting": "U2OS [1]; [5]", "result": 13, "unit": "%"},
      {"measurement": "Population Mitotic Cells (%)", "setting": "U2OS [1]; [5]", "result": 80, "unit": "%"},
      {"measurement": "Population Normal (%)", "setting": "U2OS [1]; [5]", "result": 95, "unit": "%"},
      {"measurement": "Population Pyknosed Nuclei (%)", "setting": "U2OS [1]; [5]", "result": 10, "unit": "%"},
      {"measurement": "Population Tubulin-Different-Phenotype (%)", "setting": "U2OS [1]; [5]", "result": 9, "unit": "%"},
      {"measurement": "Total Cell Count", "setting": "U2OS [1]; [5]", "result": 98},
      {"measurement": "Population Apoptotic (%)", "setting": "U2OS [1]; [6]", "result": 59, "unit": "%"},
      {"measurement": "Population Fragmented Nuclei (%)", "setting": "U2OS [1]; [6]", "result": 17, "unit": "%"},
      {"measurement": "Population Healthy Nuclei (%)", "setting": "U2OS [1]; [6]", "result": 58, "unit": "%"},
      {"measurement": "Population Hoechst High Intensity Objects (%)", "setting": "U2OS [1]; [6]", "result": 10, "unit": "%"},
      {"measurement": "Population Membrane Permeable-Phenotype (%)", "setting": "U2OS [1]; [6]", "result": 32, "unit": "%"},
      {"measurement": "Population Mitochondria Different-Phenotype (%)", "setting": "U2OS [1]; [6]", "result": 67, "unit": "%"},
      {"measurement": "Population Mitotic Cells (%)", "setting": "U2OS [1]; [6]", "result": 40, "unit": "%"},
      {"measurement": "Population Normal (%)", "setting": "U2OS [1]; [6]", "result": 89, "unit": "%"},
      {"measurement": "Population Pyknosed Nuclei (%)", "setting": "U2OS [1]; [6]", "result": 24, "unit": "%"},
      {"measurement": "Population Tubulin-Different-Phenotype (%)", "setting": "U2OS [1]; [6]", "result": 100, "unit": "%"},
      {"measurement": "Total Cell Count", "setting": "U2OS [1]; [6]", "result": 123},
      {"measurement": "Population Apoptotic (%)", "setting": "U2OS [1]; [7]", "result": 55, "unit": "%"},
      {"measurement": "Population Fragmented Nuclei (%)", "setting": "U2OS [1]; [7]", "result": 13, "unit": "%"},
      {"measurement": "Population Healthy Nuclei (%)", "setting": "U2OS [1]; [7]", "result": 60, "unit": "%"},
      {"measurement": "Population Hoechst High Intensity Objects (%)", "setting": "U2OS [1]; [7]", "result": 11, "unit": "%"},
      {"measurement": "Population Membrane Permeable-Phenotype (%)", "setting": "U2OS [1]; [7]", "result": 52, "unit": "%"},
      {"measurement": "Population Mitochondria Different-Phenotype (%)", "setting": "U2OS [1]; [7]", "result": 42, "unit": "%"},
      {"measurement": "Population Mitotic Cells (%)", "setting": "U2OS [1]; [7]", "result": 44, "unit": "%"},
      {"measurement": "Population Normal (%)", "setting": "U2OS [1]; [7]", "result": 88, "unit": "%"},
      {"measurement": "Population Pyknosed Nuclei (%)", "setting": "U2OS [1]; [7]", "result": 26, "unit": "%"},
      {"measurement": "Population Tubulin-Different-Phenotype (%)", "setting": "U2OS [1]; [7]", "result": 97, "unit": "%"},
      {"measurement": "Total Cell Count", "setting": "U2OS [1]; [7]", "result": 78},
      {"measurement": "Growth Rate", "setting": "HEK-293T; [8]", "result": 0},
      {"measurement": "Growth Rate", "setting": "HEK-293T; [9]", "result": 0},
      {"measurement": "Growth Rate", "setting": "HEK-293T; [10]", "result": 0},
      {"measurement": "Growth Rate", "setting": "HEK-293T; [11]", "result": 0},
      {"measurement": "Growth Rate", "setting": "HEK-293T; [12]", "result": 0},
      {"measurement": "Growth Rate", "setting": "Fibroblast; [8]", "result": 0},
      {"measurement": "Growth Rate", "setting": "Fibroblast; [9]", "result": 0},
      {"measurement": "Growth Rate", "setting": "Fibroblast; [10]", "result": 0},
      {"measurement": "Growth Rate", "setting": "Fibroblast; [11]", "result": 0},
      {"measurement": "Growth Rate", "setting": "Fibroblast; 18 h, replicate number 2, timepoint 18 hours", "result": 1},
      {"measurement": "Growth Rate", "setting": "Fibroblast; [12]", "result": 0},
      {"measurement": "Growth Rate", "setting": "Fibroblast; 24 h, replicate number 2, timepoint 24 hours", "result": 1},
      {"measurement": "Growth Rate", "setting": "U2OS [2]; 0 h, replicate number 2, timepoint 0 hours", "result": 0},
      {"measurement": "Growth Rate", "setting": "U2OS [2]; [9]", "result": 0},
      {"measurement": "Growth Rate", "setting": "U2OS [2]; [10]", "result": 0},
      {"measurement": "Growth Rate", "setting": "U2OS [2]; 12 h, replicate number 2, timepoint 12 hours", "result": 1},
      {"measurement": "Growth Rate", "setting": "U2OS [2]; [11]", "result": 0},
      {"measurement": "Growth Rate", "setting": "U2OS [2]; [12]", "result": 0}
    ]}
  ]
}
